The source made the active and inactive calls. No cut-off for these calls is given here.
Columns and labels:
Rattus norvegicus [1] = assay: In vivo locomotor activity (accumulated counts/30 min) in reserpine-pretreated rats, after subcutaneous administration of 0.31 umol/kg; format: functional
In short: (§1)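 Rats pretreated with reserpine 5 mg/kg sc 18 h earlier, then test drug sc immediately before session; photocell motility counts accumulated over 30 min, with gross behaviour observed through mirror. Mean ± SEM, n = 3-4; Student's t test vs saline controls; haloperidol pretreatment 0.5 mg/kg ip 30 min before used to test antagonism.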

Rattus norvegicus [2] = assay: Effect of in vivo DOPA accumulation in reserpine-pretreated rats at limbic region, at 5 mg/kg dosage administered subcutaneously; format: functional, Limbic system; conditions: route subcutaneous
Rattus norvegicus [3] = assay: Effect of in vivo DOPA accumulation in reserpine-pretreated rats at striatum region, at 5 mg/kg dosage administered sc; format: functional; conditions: route subcutaneous
Rattus norvegicus [4] = assay: Effect of in vivo DOPA accumulation in reserpine-pretreated rats at striatum region, at 5 mg/kg dosage administered sc; I = Inactive; format: functional, organism-based; design: dose 5 mg/kg
Rattus norvegicus [5] = assay: Effect of in vivo DOPA accumulation in reserpine-pretreated rats at limbic region, at 5 mg/kg dosage administered subcutaneously; I = Inactive; format: functional, organism-based; design: dose 5 mg/kg; conditions: Limbic system
Rattus norvegicus [6] = assay: In vivo locomotor activity (accumulated counts/30 min) in reserpine-pretreated rats, after subcutaneous administration of 0.32 uM/Kg; format: functional; in short: as §1
Rattus norvegicus [7] = assay: Effect on in vivo DOPA accumulation in nonpretreated rats at Limbic region, at 5 mg/kg dosage administered subcutaneously; I = Inactive; format: functional, organism-based; design: dose 5 mg/kg; conditions: Limbic system
In short: (§2)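 Nonpretreated rats given test drug sc 65 min and NSD 1015 (100 mg/kg ip) 30 min before death; saline controls. Limbic and striatal DOPA by HPLC with electrochemical detection.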

Rattus norvegicus [8] = assay: Effect on in vivo DOPA accumulation in nonpretreated rats at striatum region, at 5 mg/kg dosage administered subcutaneously; I = Inactive; format: functional, organism-based; design: dose 5 mg/kg; in short: as §2
Rattus norvegicus [9] = assay: In vivo locomotor activity (accumulated counts/30 min) in reserpine-pretreated rats, after subcutaneous administration of 10 uM/Kg; format: functional; in short: as §1
Rattus norvegicus [10] = assay: Evaluated for in vivo locomotor activity in nonpretreated rats, measured as accumulated counts/30 min at a dose of 52 umol/kg administered sc; format: functional
In short: (§3)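 Nonpretreated rats injected sc with test drug 5 min before session; motility by photocell recording, counts accumulated over 30 min. Expressed as percent of saline controls, means ± SEM, n = 3-5; Student's t test vs saline controls.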

Rattus norvegicus [11] = assay: Effect of in vivo DOPA accumulation in nonpretreated rats at limbic region, at 5 mg/kg dosage administered subcutaneously; I = Inactive; format: functional, organism-based; design: dose 5 mg/kg; conditions: Limbic system; in short: as §2
Rattus norvegicus [12] = assay: Effect on in vivo DOPA accumulation in nonpretreated rats at striatum region at 5 mg/kg dosage administered subcutaneously; I = Inactive; format: functional, organism-based; design: dose 5 mg/kg; in short: as §2
Rattus norvegicus [13] = assay: In vivo locomotor activity (accumulated counts/30 min) in nonpretreated rats after subcutaneous administration of 0.32 uM/Kg; format: functional; in short: as §3
Rattus norvegicus [14] = assay: In vivo locomotor activity (accumulated counts/30 min) in reserpine-pretreated rats, after subcutaneous administration of 3.2 uM/Kg; format: functional; in short: as §1
Rattus norvegicus [15] = assay: In vivo locomotor activity (accumulated counts/30 min) in nonpretreated rats after subcutaneous administration of 3.2 uM/Kg; format: functional; in short: as §3
Rattus norvegicus [16] = assay: In vivo locomotor activity (accumulated counts/30 min) in reserpine-pretreated rats, after subcutaneous administration of 39 uM/Kg; format: functional; in short: as §1
Rattus norvegicus [17] = assay: Effect of in vivo DOPA accumulation in reserpine-pretreated rats at striatum region, at 5 mg/kg dosage administered subcutaneously; format: functional; conditions: sc, route subcutaneous
Rattus norvegicus [18] = assay: In vivo locomotor activity (accumulated counts/30 min) in reserpine-pretreated rats, after subcutaneous administration of 52 uM/Kg; format: functional; in short: as §1
[19] = Rattus norvegicus, Limbic system, sc, read-out: ED50

## CCCN(CCC)[C@H]1CCc2c(O)cccc2C1
Rattus norvegicus [1]
  Locomotor activity: 155
Rattus norvegicus [2]; [19]
  ED50: 0.004 µmol/kg
Rattus norvegicus [3]
  ED50: 0.004 µmol/kg

## CCCN(CCC)[C@@H]1Cc2cccc(O)c2C[C@@H]1C
Rattus norvegicus [4]
  ED50: inactive
Rattus norvegicus [5]
  ED50: inactive
Rattus norvegicus [6]
  Locomotor activity: 110
Rattus norvegicus [7]
  ED50: inactive
Rattus norvegicus [8]
  ED50: inactive
Rattus norvegicus [9]
  Locomotor activity: 12
Rattus norvegicus [2]; [19]
  ED50: 0.005 µmol/kg
Rattus norvegicus [10]
  Locomotor activity: 70
Rattus norvegicus [3]
  ED50: 0.005 µmol/kg

## CCCN(CCC)[C@@H]1Cc2cccc(O)c2C[C@H]1C (stereo in doubt; (+)5) [listing 1 of 2 here]
Rattus norvegicus [11]
  ED50: inactive
Rattus norvegicus [12]
  ED50: inactive

## CN1CCc2cccc3c2[C@H]1Cc1ccc(O)c(O)c1-3 [APOMORPHINE]
Rattus norvegicus [13]
  Locomotor activity: 52
Rattus norvegicus [14]
  Locomotor activity: 366
Rattus norvegicus [2]; [19]
  ED50: 0.041 µmol/kg
Rattus norvegicus [15]
  Locomotor activity: 277
Rattus norvegicus [3]
  ED50: 0.044 µmol/kg

## CCCN(CCC)[C@@H]1CCc2c(O)cccc2C1
Rattus norvegicus [2]; [19]
  ED50: 0.41 µmol/kg
Rattus norvegicus [16]
  Locomotor activity: 43
Rattus norvegicus [3]
  ED50: 0.65 µmol/kg

## CCCN(CCC)[C@@H]1Cc2cccc(O)c2C[C@H]1C (stereo in doubt; (+)5) [listing 2 of 2 here]
Rattus norvegicus [17]
  ED50: 25 µmol/kg
Rattus norvegicus [18]
  Locomotor activity: 55
Rattus norvegicus [2]; dose 5 mg/kg
  ED50: 25 µM/kg
Rattus norvegicus [10]
  Locomotor activity: 84

## CCCN(CCC)[C@@H]1Cc2cccc(O)c2C[C@H]1C (stereo in doubt; (-)5)
Rattus norvegicus [18]
  Locomotor activity: 53
Rattus norvegicus [2]; dose 5 mg/kg
  ED50: 3.5 µM/kg
Rattus norvegicus [3]
  ED50: 3.1 µmol/kg
